# Assay results published in ChEMBL document CHEMBL4823251, “Structure-Based Exploration of Selectivity for ATM Inhibitors in Huntington's Disease” (J Med Chem, 2021).
# pIC50, pKd, pKi: −log10 of the molar value.
# Experiments:
# Homo sapiens [1] = organism: Homo sapiens; experiment: Selectivity ratio of Ki for full length recombinant GST-tagged VPS34 expressed in baculovirus expression system using PI/PS as substrate incubated for 60 mins in presence of ATP at Km concentration by luminescence assay to Ki for full length recombinant FLAG-tagged human ATM assessed as decrease in p53 S15 phosphorylation using full length myc-tagged p53 as substrate incubated for 30 mins in presence of ATP by ELISA
# In short: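 ADP-Glo luminescence read-out. ATM reaction: 0.75 nM enzyme, 25 nM myc-p53, 10 μM ATP, 30 min at 20 °C, p53 S15 phosphorylation by ELISA. Ki values are means of at least two experiments.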
# [2] = Kinetic solubility of the compound in pH 7.4 PBS buffer incubated for 2 hrs using orbital shaker by LC-UV mass spectrometry; type: physicochemical; settings: read-out: Kinetic_solubility
# In short: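 Shaken on an orbital shaker for 2 h at room temperature, then filtered. Filtrate analysed by LC-UV with MS confirmation, calibrated against 200 μM and 10 μM DMSO dilutions.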
# [3] = target: T1, Phosphatidylinositol 3-kinase catalytic subunit type 3 (Homo sapiens, UniProt Q8NEB9); experiment: Inhibition of full length recombinant GST-tagged human VPS34 expressed in baculovirus expression system using PI/PS as substrate incubated for 60 mins in presence of ATP at Km concentration by luminescence assay
# [4] = target: T2, Serine-protein kinase ATM (Homo sapiens, UniProt Q13315); experiment: Inhibition of ATM in human U2OS cells assessed as reduction in etoposide-stimulated KAP1 phosphorylation incubated for 60 mins by immunoreactivity assay; type: cell-based
# In short: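 U2OS cells plated overnight at 6k cells/well (37 °C, 5% CO₂), then treated with compound titrations (0.3% DMSO) plus 100 μM etoposide for 60 min. Cells fixed in cold methanol and stained for phospho-KAP1 and total KAP1 using IRDye secondaries on a LI-COR Odyssey. IC50 is the mean of at least two experiments.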
# Homo sapiens [5] = organism: Homo sapiens; experiment: Selectivity ratio of Ki for DNA-PK isolated from human HeLa nuclear extract using full length His-tagged p53 as substrate measured after 75 mins in presence of ATP by HTRF assay to Ki for full length recombinant FLAG-tagged human ATM assessed as decrease in p53 S15 phosphorylation using full length myc-tagged p53 as substrate incubated for 30 mins in presence of ATP by ELISA
# In short: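 HTRF detection of p53 S15 phosphorylation. ATM reaction: 0.75 nM enzyme, 25 nM myc-p53, 10 μM ATP, 30 min at 20 °C, anti-myc capture ELISA. Ki values are means of at least two experiments.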
# [6] = target: Serine/threonine-protein kinase ATR (Homo sapiens, UniProt Q13535); experiment: Inhibition of ATR in human HT-29 cells assessed as reduction in CHK1 phosphorylation incubated for 4 hrs; type: cell-based
# In short: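 HT29 cells seeded at 25k/well overnight, then treated with compound titrations (0.3% DMSO) plus 10 μM gemcitabine for 4 h. Cells fixed in paraformaldehyde, permeabilized with Triton-X, and stained for phospho-Chk1 and total Chk1 using LI-COR IRDye detection. Ratio normalized to DMSO and 30 μM AZ-20 controls. IC50 is the mean of at least two experiments.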
# [7] = Clearance in C57Bl/6 mouse at 0.8 mg/kg, iv administered as single dose; type: ADME, organism-based; settings: in vivo
# In short: (§1)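 Male C57BL/6 mice given a slow tail-vein bolus of a 0.4 mg/mL solution in 10:40:50 DMSO/PEG/H₂O, at 2 mg/kg (5 mL/kg) or 0.8 mg/kg (2 mL/kg). Plasma and brain sampled over 8 h, n = 3 per time point, and measured by LC–MS/MS. Noncompartmental analysis on mean concentrations with linear-trapezoidal AUC. Kp is the brain/plasma AUC ratio of total concentrations; Kpuu uses free concentrations, corrected by equilibrium-dialysis plasma and brain binding.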
# [8] = Bioavailability in C57Bl/6 mouse at 10 mg/kg, po or 0.8 mg/kg, iv; type: ADME, organism-based; settings: in vivo
# In short: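 An IV reference dose of 0.8 mg/kg was given. Plasma measured by LC–MS/MS, n = 3 per time point. %F calculated as dose-normalized PO AUCinf divided by dose-normalized IV AUCinf.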
# [9] = target: T2, Serine-protein kinase ATM; experiment: Inhibition of full length recombinant FLAG-tagged human ATM assessed as decrease in p53 S15 phosphorylation using full length myc-tagged p53 as substrate incubated for 30 mins in presence of ATP by ELISA
# In short: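 Buffer was 25 mM HEPES pH 7.5 with MgCl₂, MnCl₂, Brij-35, glycerol, BSA and DTT (0.1% DMSO); reaction ran 30 min at 20 °C and was stopped with 70 mM EDTA. Product captured on anti-myc-coated plates and detected with anti-p53 pS15, HRP secondary and TMB, absorbance at 450 nm.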
# [10] = Unbound brain-to-plasma concentration ratio in C57Bl/6 mouse at 0.8 mg/kg, iv administered as single dose; type: ADME, organism-based; settings: brain and plasma, read-out: K(p,uu,brain); in short: as §1
# [11] = Half life in C57Bl/6 mouse at 0.8 mg/kg, iv administered as single dose; type: ADME, organism-based; settings: in vivo; in short: as §1
# [12] = Volume of distribution at steady state in C57Bl/6 mouse at 0.8 mg/kg, iv administered as single dose; type: ADME, organism-based; settings: in vivo, read-out: Vdss; in short: as §1
# [13] = Brain to plasma permeability coefficient, Kp in C57Bl/6 mouse at 0.8 mg/kg, iv administered as single dose; type: ADME, organism-based; settings: brain and plasma; in short: as §1
# [14] = target: DNA-dependent protein kinase catalytic subunit (Homo sapiens, UniProt P78527); experiment: Inhibition of DNA-PK isolated from human HeLa nuclear extract using full length His-tagged p53 as substrate measured after 75 mins in presence of ATP by HTRF assay; type: subcellular, Nucleus
# In short: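 Buffer was 50 mM HEPES pH 7.5, 5 mM MgCl₂, 0.01% Brij35, 1 mM DTT and 1 μg/mL sheared calf thymus DNA; reaction ran 75 min at 20 °C. Stopped with d2-anti-6HIS and cryptate anti-phospho-p53 antibodies in KF/EDTA buffer. Read at 665/620 nm after 7 h.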
# [15] = Effective efflux ratio of apparent permeability across basolateral to apical over apical to basolateral side in MDCK-MDR1 cells assessed as efflux ratio after 1 hr by LC-MS/MS analysis; type: ADME, cell-based, Canis lupus familiaris; settings: dog, mdck-mdr1, 1 h
# In short: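 MDCKII MDR1 and wild-type cells seeded at 2 × 10⁵ cells/well in Transwells, cultured 3 days. Test compounds 10 μM in HBSS with 25 mM HEPES pH 7.4, dosed apical or basolateral in duplicate, 1 h at 37 °C. Lucifer yellow monolayer check, wells above 100 nm/s rejected. LC–MS/MS read-out. ER = Papp B>A/A>B. EER = MDR1 ER over wild-type ER.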
# [16] = Unbound brain-to-plasma concentration ratio in C57Bl/6 mouse at 2 mg/kg, iv administered as single dose; type: ADME, organism-based; settings: brain and plasma, read-out: K(p,uu,brain); in short: as §1
# [17] = Apparent permeability across apical to basolateral side in MDCK-MDR1 cells after 1 hr by LC-MS/MS analysis; type: ADME, cell-based, Canis lupus familiaris; settings: dog
# In short: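 MDCKII-MDR1 and wild-type cells seeded at 2 × 10⁵ cells/well on Transwells and cultured 3 days. Test compound at 10 μM in HBSS with 25 mM HEPES, pH 7.4, added apical or basolateral in duplicate. Lucifer yellow used as integrity check; wells above 100 nm/s rejected. Sampled after 1 h at 37 °C and quantified by LC–MS/MS. Papp taken from the apical-to-basal direction.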
# [18] = target: T1, Phosphatidylinositol 3-kinase catalytic subunit type 3; experiment: Binding affinity to VPS34 (unknown origin)
# [19] = Intrinsic clearance in C57Bl/6 mouse pooled liver microsomes at 1 uM measured up to 40 mins in presence of NADPH by LC-MS/MS analysis; type: ADME, Microsome; settings: read-out: CLH
# In short: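 Reaction started with 1 mM NADPH. Sampled at 0, 5, 10, 20 and 40 min, quenched in acetonitrile with internal standard, and analysed by LC–MS/MS.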
# [20] = Bioavailability in C57Bl/6 mouse at 10 mg/kg, po or 2 mg/kg, iv; settings: in vivo
# [21] = Volume of distribution at steady state in C57Bl/6 mouse at 2 mg/kg, iv administered as single dose; type: ADME, organism-based; settings: in vivo, read-out: Vdss; in short: as §1
# [22] = Clearance in C57Bl/6 mouse at 2 mg/kg, iv administered as single dose; type: ADME, organism-based; settings: in vivo; in short: as §1
# [23] = Brain to plasma permeability coefficient, Kp in C57Bl/6 mouse at 2 mg/kg, iv administered as single dose; type: ADME, organism-based; settings: brain and plasma; in short: as §1
# [24] = Half life in C57Bl/6 mouse at 2 mg/kg, iv administered as single dose; type: ADME, organism-based; settings: in vivo; in short: as §1
# [25] = target: Serine/threonine-protein kinase mTOR (Homo sapiens, UniProt P42345); experiment: Binding affinity to mTOR (unknown origin)
# Sequence of DNA-dependent protein kinase catalytic subunit (P78527 whole entry): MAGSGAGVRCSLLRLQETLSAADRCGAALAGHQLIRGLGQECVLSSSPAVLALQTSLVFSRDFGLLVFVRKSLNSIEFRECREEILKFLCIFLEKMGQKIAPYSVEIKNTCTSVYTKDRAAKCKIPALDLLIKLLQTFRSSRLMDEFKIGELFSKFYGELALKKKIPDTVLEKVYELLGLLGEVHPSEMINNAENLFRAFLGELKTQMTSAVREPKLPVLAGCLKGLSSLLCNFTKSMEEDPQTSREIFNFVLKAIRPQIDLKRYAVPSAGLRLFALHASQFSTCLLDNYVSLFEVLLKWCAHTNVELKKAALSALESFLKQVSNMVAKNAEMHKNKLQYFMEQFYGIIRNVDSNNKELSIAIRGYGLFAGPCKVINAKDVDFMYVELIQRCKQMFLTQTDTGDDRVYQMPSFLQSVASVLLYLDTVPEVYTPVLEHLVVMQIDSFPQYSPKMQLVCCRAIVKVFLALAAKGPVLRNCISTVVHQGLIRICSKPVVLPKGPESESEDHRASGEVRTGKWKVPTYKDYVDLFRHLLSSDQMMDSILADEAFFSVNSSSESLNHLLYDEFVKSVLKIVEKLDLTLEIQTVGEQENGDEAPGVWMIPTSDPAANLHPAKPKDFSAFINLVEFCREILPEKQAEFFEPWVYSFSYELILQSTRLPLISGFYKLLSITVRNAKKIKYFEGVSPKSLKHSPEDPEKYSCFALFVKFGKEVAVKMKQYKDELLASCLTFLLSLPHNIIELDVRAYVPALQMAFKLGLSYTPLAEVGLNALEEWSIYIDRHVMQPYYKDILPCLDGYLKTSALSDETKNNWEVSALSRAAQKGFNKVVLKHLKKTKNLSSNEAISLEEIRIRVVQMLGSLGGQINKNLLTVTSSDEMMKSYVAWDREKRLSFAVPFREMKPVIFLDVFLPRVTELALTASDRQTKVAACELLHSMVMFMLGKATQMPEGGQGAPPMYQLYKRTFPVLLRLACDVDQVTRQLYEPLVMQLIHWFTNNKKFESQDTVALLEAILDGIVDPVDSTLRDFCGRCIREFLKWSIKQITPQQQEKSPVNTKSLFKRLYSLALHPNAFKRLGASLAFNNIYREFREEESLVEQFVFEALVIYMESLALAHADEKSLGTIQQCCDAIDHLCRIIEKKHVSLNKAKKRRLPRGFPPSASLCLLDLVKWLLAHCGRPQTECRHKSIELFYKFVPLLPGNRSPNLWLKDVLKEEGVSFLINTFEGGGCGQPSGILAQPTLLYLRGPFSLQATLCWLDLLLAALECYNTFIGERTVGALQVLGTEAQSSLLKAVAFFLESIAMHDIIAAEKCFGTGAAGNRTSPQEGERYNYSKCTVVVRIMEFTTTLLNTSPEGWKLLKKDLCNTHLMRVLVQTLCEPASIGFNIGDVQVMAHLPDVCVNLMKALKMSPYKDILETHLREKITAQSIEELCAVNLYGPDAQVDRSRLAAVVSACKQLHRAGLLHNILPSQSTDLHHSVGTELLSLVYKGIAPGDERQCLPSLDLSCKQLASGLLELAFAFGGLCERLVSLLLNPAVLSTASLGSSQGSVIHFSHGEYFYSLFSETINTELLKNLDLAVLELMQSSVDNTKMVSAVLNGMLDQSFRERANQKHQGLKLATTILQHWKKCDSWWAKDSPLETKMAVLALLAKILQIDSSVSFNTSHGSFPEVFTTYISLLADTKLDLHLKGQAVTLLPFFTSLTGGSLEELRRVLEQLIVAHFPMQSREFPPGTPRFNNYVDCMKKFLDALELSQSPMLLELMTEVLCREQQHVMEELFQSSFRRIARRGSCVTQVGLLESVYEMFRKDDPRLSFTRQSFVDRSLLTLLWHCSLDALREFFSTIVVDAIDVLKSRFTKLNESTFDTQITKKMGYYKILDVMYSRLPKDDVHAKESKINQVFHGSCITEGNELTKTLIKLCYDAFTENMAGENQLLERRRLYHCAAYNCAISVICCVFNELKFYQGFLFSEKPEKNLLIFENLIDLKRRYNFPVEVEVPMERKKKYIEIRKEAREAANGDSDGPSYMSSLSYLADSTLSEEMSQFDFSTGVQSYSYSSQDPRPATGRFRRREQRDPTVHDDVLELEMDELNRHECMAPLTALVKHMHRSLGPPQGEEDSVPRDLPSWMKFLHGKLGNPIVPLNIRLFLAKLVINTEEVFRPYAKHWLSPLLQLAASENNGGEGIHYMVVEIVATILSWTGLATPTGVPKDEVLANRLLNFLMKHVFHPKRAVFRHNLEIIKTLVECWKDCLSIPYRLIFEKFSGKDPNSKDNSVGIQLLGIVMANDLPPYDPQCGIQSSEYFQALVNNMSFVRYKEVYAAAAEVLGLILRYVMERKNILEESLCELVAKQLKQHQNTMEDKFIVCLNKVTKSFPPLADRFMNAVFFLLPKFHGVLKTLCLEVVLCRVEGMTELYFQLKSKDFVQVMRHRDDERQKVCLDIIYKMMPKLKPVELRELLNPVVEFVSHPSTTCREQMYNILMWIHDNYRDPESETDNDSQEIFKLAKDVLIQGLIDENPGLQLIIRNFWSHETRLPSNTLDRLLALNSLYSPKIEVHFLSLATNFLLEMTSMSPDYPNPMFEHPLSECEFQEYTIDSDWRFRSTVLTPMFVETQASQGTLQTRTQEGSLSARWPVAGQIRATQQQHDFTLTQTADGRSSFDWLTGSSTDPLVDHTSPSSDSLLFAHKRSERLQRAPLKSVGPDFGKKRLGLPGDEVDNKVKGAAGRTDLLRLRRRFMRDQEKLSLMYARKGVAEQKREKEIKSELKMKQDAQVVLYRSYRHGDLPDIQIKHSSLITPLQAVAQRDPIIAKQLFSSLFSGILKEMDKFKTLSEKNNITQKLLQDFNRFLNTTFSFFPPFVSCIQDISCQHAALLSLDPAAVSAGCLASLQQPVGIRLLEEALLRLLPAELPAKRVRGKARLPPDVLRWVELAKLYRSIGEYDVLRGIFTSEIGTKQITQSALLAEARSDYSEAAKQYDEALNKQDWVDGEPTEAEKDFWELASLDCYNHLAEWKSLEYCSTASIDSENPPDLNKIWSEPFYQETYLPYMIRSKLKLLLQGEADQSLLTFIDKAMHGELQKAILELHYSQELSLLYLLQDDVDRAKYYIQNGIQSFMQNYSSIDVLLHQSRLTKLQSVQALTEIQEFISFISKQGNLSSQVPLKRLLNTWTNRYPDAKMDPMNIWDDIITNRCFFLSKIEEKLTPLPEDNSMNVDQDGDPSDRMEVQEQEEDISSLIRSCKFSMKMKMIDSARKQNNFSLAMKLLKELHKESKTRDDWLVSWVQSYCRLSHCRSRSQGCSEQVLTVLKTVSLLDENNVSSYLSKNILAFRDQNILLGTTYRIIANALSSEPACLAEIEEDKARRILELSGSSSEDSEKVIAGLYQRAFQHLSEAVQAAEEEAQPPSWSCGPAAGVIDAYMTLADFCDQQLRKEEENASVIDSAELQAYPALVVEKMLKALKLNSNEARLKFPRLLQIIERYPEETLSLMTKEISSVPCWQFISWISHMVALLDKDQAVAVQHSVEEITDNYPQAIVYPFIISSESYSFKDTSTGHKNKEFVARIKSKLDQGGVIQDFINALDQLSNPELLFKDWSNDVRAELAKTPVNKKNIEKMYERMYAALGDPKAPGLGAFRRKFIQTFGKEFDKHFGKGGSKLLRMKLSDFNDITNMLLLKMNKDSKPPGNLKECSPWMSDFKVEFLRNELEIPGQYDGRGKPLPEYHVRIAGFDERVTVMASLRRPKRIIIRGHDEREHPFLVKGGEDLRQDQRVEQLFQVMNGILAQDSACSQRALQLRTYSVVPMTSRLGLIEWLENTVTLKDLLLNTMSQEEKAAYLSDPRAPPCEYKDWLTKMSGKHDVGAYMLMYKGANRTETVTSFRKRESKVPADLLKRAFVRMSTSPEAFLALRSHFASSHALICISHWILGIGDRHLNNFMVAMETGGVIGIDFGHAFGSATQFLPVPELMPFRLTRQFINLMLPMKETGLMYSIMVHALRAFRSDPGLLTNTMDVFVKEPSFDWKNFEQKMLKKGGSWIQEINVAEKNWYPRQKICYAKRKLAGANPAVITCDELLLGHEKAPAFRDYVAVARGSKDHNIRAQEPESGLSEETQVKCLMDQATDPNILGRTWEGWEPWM
# T1 sequence (Q8NEB9 whole entry): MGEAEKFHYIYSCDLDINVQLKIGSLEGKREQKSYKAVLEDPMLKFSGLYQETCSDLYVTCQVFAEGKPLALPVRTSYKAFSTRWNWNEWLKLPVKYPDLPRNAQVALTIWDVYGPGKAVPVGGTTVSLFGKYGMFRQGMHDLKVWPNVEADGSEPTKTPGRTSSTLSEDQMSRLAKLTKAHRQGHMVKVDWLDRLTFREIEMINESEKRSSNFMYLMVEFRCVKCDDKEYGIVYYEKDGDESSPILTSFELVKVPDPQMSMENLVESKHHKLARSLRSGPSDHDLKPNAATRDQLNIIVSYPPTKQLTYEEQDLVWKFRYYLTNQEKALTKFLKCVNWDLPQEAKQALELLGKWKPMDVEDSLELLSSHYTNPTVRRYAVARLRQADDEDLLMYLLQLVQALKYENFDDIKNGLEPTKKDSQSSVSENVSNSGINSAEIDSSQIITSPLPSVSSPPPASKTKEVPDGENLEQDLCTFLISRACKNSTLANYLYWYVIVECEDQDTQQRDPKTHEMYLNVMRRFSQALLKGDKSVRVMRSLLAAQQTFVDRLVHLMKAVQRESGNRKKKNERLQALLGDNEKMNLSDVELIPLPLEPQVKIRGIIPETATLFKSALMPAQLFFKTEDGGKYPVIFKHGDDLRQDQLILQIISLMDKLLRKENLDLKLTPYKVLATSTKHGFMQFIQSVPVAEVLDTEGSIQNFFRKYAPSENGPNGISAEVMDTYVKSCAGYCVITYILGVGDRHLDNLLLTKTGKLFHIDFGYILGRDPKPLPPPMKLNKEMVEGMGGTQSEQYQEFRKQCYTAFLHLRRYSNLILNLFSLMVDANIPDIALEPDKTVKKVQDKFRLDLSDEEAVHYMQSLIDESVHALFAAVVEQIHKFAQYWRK
SMILES,Ratio Ki (Homo sapiens [1]),solubility kinetic at 2 h [2] [µg/mL],pKi [3],pIC50 [4],Ratio Ki (Homo sapiens [5]),pIC50 [6],pKi [9],pKi [14],Ratio [15],Kp uu [16],Papp A→B at 1 h [17] [×10⁻⁶ cm/s],CLint scaled at 1 µM [19] [mL/min/kg],Vd [21] [L/kg],clearance [22] [mL/min/kg],Kp [23],half-life [24] [h],other results
C[C@@H]1CCN(c2nc(N3CCOCC3)cc(=O)[nH]2)[C@H]1Cc1ccccc1,15,33,8.22,7.05,275,5.26,9.40,6.96,,,,,,,,,clearance [7]: 115 mL/min/kg; bioavailability [8]: 78%; Kp uu [10]: 0.47; half-life [11]: 0.75 h; Vd [12]: 11 L/kg; Kp [13]: 1
O=c1cc(N2CCOCC2)cc(N2CCCCC[C@@H]2Cc2ccccc2)[nH]1,50,> 58,7.30,6.64,180,< 4.52,9.00,6.74,4.3,0.18,55.6,69,3.4,35,0.41,1.6,pKd [18]: 4.96; bioavailability [20]: 68%
C[C@@H]1CN(c2cc(N3C[C@@H]4C[C@@H]4[C@@H]3Cc3ccccc3)[nH]c(=O)c2)CCO1,,23,6.12,,,4.89,,8.15,,,,,,,,,
O=c1cc(N2CCOCC2)cc(N2CC[C@@H](F)[C@@H]2Cc2ccccc2)[nH]1,43,> 71,6.96,5.89,,,8.52,,7.2,,51.8,< 65,,,,,
CO[C@@H]1CCN(c2cc(N3CCOCC3)cc(=O)[nH]2)[C@H]1Cc1ccccc1,,72,,5.46,,,7.64,,12,,31.9,< 65,,,,,
O=c1cc(N2CCOCC2)cc(N2C[C@H]3C[C@H]3[C@@H]2Cc2ccccc2)[nH]1,49,59,7.01,,80,< 4.52,8.70,6.80,6.7,0.12,65.7,< 75,4.7,33.3,0.23,2.4,pKd [25]: 5.34
